Results taken from ChEMBL document CHEMBL1781892, “Microwave assisted synthesis and structure-activity relationship of 4-hydroxy-N'-[1-phenylethylidene]-2H/2-methyl-1,2-benzothiazine-3-carbohydrazide 1,1-dioxides as anti-microbial agents” (2011).

Experiments:
[1] = system: Trichoderma viride; experiment: Antifungal activity against Trichoderma viride using 1 x 10^5 spore/100 uL assessed as 99.5% fungal killing of original inoculum after 72 hrs by microdilution method; type: functional
[2] = system: Pseudomonas aeruginosa; experiment: Antibacterial activity against Pseudomonas aeruginosa using 1 x 10^4 CFU/ml inoculum after 24 hrs by microdilution method; type: functional
[3] = system: Curvularia australiensis; experiment: Antifungal activity against Drechslera australiensis using 1 x 10^5 spore/100 uL assessed as 99.5% fungal killing of original inoculum after 72 hrs by microdilution method; type: functional
[4] = system: Aspergillus flavus; experiment: Antifungal activity against Aspergillus flavus using 1 x 10^5 spore/100 uL after 72 hrs by microdilution method; type: functional
[5] = system: Bacillus thuringiensis; experiment: Antibacterial activity against Bacillus thuringiensis using 1 x 10^4 CFU/ml inoculum after 24 hrs by microdilution method; type: functional
[6] = Antifungal activity against Trichoderma reesei using 1 x 10^5 spore/100 uL after 72 hrs by microdilution method; type: functional
How it was run: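 Spores washed from malt agar cultures with sterile 0.85% saline plus 0.1% Tween 80, adjusted to about 1.0×10^5 per 100 µl well. Compounds from a 1 mg/ml DMSO stock were serially diluted in malt broth with inoculum in 96-well plates and incubated 72 h at 28 °C. MIC is the lowest concentration with no visible growth under a binocular microscope. DMSO served as negative control.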

[7] = system: Bacillus subtilis; experiment: Antibacterial activity against Bacillus subtilis using 1 x 10^4 CFU/ml inoculum after 24 hrs by microdilution method; type: functional
[8] = system: Curvularia australiensis; experiment: Antifungal activity against Drechslera australiensis using 1 x 10^5 spore/100 uL after 72 hrs by microdilution method; type: functional
[9] = system: Aspergillus flavus; experiment: Antifungal activity against Aspergillus flavus using 1 x 10^5 spore/100 uL assessed as 99.5% fungal killing of original inoculum after 72 hrs by microdilution method; type: functional
[10] = system: Escherichia coli; experiment: Antibacterial activity against Escherichia coli using 1 x 10^4 CFU/ml inoculum after 24 hrs by microdilution method; type: functional
[11] = system: Aspergillus fumigatus; experiment: Antifungal activity against Aspergillus fumigatus using 1 x 10^5 spore/100 uL assessed as 99.5% fungal killing of original inoculum after 72 hrs by microdilution method; type: functional
[12] = system: Aspergillus niger; experiment: Antifungal activity against Aspergillus niger using 1 x 10^5 spore/100 uL after 72 hrs by microdilution method; type: functional
[13] = system: Bacillus cereus; experiment: Antibacterial activity against Bacillus cereus using 1 x 10^4 CFU/ml inoculum after 24 hrs by microdilution method; type: functional
[14] = system: Salmonella typhi; experiment: Antibacterial activity against Salmonella typhi using 1 x 10^4 CFU/ml inoculum after 24 hrs by microdilution method; type: functional, Salmonella enterica subsp. enterica serovar Typhi
[15] = system: Staphylococcus aureus; experiment: Antibacterial activity against Staphylococcus aureus using 1 x 10^4 CFU/ml inoculum after 24 hrs by microdilution method; type: functional
[16] = system: Aspergillus niger; experiment: Antifungal activity against Aspergillus niger using 1 x 10^5 spore/100 uL assessed as 99.5% fungal killing of original inoculum after 72 hrs by microdilution method; type: functional
[17] = system: Trichoderma viride; experiment: Antifungal activity against Trichoderma viride using 1 x 10^5 spore/100 uL after 72 hrs by microdilution method; type: functional
[18] = system: Aspergillus fumigatus; experiment: Antifungal activity against Aspergillus fumigatus using 1 x 10^5 spore/100 uL after 72 hrs by microdilution method; type: functional
[19] = Antifungal activity against Trichoderma reesei using 1 x 10^5 spore/100 uL assessed as 99.5% fungal killing of original inoculum after 72 hrs by microdilution method; type: functional

Row | SMILES | MFC [1] | MIC [2] | MFC [3] | MIC [4] | MIC [5] | MIC [6] | MIC [7] | MIC [8] | MFC [9] | MIC [10] | MFC [11] | MIC [12] | MIC [13] | MIC [14] | MIC [15] | MFC [16] | MIC [17] | MIC [18] | MFC [19]
1 | C/C(=N\NC(=O)C1=C(O)c2ccccc2S(=O)(=O)N1)c1ccc(F)cc1F | 139.6 ×10⁻² umol | 30.6 ×10⁻² umol | 145.7 ×10⁻² umol | 76.4 ×10⁻² umol | 8.2 ×10⁻² umol | 69 ×10⁻² µmol | 8 ×10⁻² umol | 72.3 ×10⁻² umol | 168.7 ×10⁻² umol | 29.2 ×10⁻² umol | 118.2 ×10⁻² umol | 76.6 ×10⁻² umol | 7.8 ×10⁻² umol | 33.2 ×10⁻² umol | 28.1 ×10⁻² umol | 160.3 ×10⁻² umol | 72 ×10⁻² umol | 69.8 ×10⁻² umol | 138 ×10⁻² µmol
2 | COc1cccc(/C(C)=N/NC(=O)C2=C(O)c3ccccc3S(=O)(=O)N2)c1 | 149.9 ×10⁻² umol | 26.7 ×10⁻² umol | 162.7 ×10⁻² umol | 92.7 ×10⁻² umol | 7.7 ×10⁻² umol | 80 ×10⁻² µmol | 7.5 ×10⁻² umol | 82 ×10⁻² umol | 198.4 ×10⁻² umol | 25.6 ×10⁻² umol | 181.2 ×10⁻² umol | 90.1 ×10⁻² umol | 7.2 ×10⁻² umol | 29.3 ×10⁻² umol | 24.5 ×10⁻² umol | 176.3 ×10⁻² umol | 80.7 ×10⁻² umol | 85.9 ×10⁻² umol | 161 ×10⁻² µmol
3 | COc1cccc(/C(C)=N/NC(=O)C2=C(O)c3ccccc3S(=O)(=O)N2C)c1 | 160.4 ×10⁻² umol | 26.8 ×10⁻² umol | 154.8 ×10⁻² umol | 92.6 ×10⁻² umol | 7.8 ×10⁻² umol | 79.6 ×10⁻² µmol | 7.7 ×10⁻² umol | 81.7 ×10⁻² umol | 188.9 ×10⁻² umol | 25.6 ×10⁻² umol | 168.2 ×10⁻² umol | 90.1 ×10⁻² umol | 7 ×10⁻² umol | 29.4 ×10⁻² umol | 24.1 ×10⁻² umol | 190 ×10⁻² umol | 80.5 ×10⁻² umol | 85.7 ×10⁻² umol | 159 ×10⁻² µmol
4 | C/C(=N\NC(=O)C1=C(O)c2ccccc2S(=O)(=O)N1C)c1ccc(I)cc1 | 139.2 ×10⁻² umol | 30.5 ×10⁻² umol | 150.6 ×10⁻² umol | 89.8 ×10⁻² umol | 9.2 ×10⁻² umol | 70.1 ×10⁻² µmol | 9.3 ×10⁻² umol | 74 ×10⁻² umol | 190.7 ×10⁻² umol | 29.3 ×10⁻² umol | 159.8 ×10⁻² umol | 91.4 ×10⁻² umol | 9 ×10⁻² umol | 33.2 ×10⁻² umol | 28 ×10⁻² umol | 198.4 ×10⁻² umol | 71.1 ×10⁻² umol | 81.9 ×10⁻² umol | 123 ×10⁻² µmol
5 | C/C(=N\NC(=O)C1=C(O)c2ccccc2S(=O)(=O)N1)c1ccccc1O | >200 ×10⁻² umol | 20.6 ×10⁻² umol | >200 ×10⁻² umol | >100 ×10⁻² umol | 4.1 ×10⁻² umol | > 100 ×10⁻² µmol | 4.4 ×10⁻² umol | >100 ×10⁻² umol | >200 ×10⁻² umol | 19.9 ×10⁻² umol | >200 ×10⁻² umol | >100 ×10⁻² umol | 4.2 ×10⁻² umol | 22.7 ×10⁻² umol | 17.8 ×10⁻² umol | >200 ×10⁻² umol | >100 ×10⁻² umol | >100 ×10⁻² umol | > 200 ×10⁻² µmol
